Screening results as filed in PubChem BioAssay.
PLK1 PBD inh – inhibitors of human Plk1 polo box domain binding. P53350. Plk1 PBD phosphopeptide binding, fluorescence polarization. inhibition, %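 (tested at about 20 µM)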. 0.13% of 97,000 active. AID 693; in the data active means inhibition above about 34%, passing the limit was not always enough
Target sequence (P53350 whole entry, looked up, the tested form may be a part): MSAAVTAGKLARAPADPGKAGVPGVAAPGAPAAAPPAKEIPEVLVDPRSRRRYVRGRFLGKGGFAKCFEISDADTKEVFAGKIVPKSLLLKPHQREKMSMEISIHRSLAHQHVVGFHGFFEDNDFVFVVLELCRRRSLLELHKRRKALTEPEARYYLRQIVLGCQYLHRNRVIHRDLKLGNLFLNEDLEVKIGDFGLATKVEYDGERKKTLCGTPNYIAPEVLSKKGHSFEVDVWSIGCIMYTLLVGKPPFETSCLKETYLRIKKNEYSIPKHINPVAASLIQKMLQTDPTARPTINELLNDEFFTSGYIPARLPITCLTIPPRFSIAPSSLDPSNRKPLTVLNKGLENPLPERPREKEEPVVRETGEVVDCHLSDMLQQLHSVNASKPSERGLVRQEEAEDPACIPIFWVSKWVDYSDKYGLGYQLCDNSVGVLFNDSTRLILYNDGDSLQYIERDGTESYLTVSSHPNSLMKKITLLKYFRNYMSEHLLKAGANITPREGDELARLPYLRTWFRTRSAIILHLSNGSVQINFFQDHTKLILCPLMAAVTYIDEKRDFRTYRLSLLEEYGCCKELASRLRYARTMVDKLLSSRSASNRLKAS
PLK1 inh – PLK1 (human) kinase inhibition. P53350. recombinant PLK1 kinase, TR-FRET peptide phosphorylation. inhibition, % at 10 µM. 0.53% of 97,000 active. AID 619;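 active means inhibition of 50% or more in the single-concentration screen; inactive means inhibition below 50%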;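 further: 0% = DMSO max control and 100% = H-89 dihydrochloride min control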
PTK2B oligo ant – blocks oligomerization of human Pyk2 in cells; Q14289; Q293 cells, Pyk2 FERM NanoBiT luminescence; stronger effect = lower value; z-score (the deposit names both 25 µM and 10 µM); 0.83% of 99,000 active; AID 1347419;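 active means Z-score of -3 or lower, scaled per plate to the spread of control and sample wells; inactive means z-score above -3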;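 further: negative z-score means lost luminescence so less FERM oligomerization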
FAK inh – inhibitors of human focal adhesion kinase; inhibition, %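 (tested at 7 µM)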; biochemical FAK kinase activity assay; 0.84% of 97,000 active; AID 727; Q05397; in the data active means inhibition above about 19%;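 further: 0% = DMSO and 100% = reference compound high control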
Rev-RRE block – HIV Rev-RRE protein-RNA interaction inhibition; inhibition, % at 8 µM; P05866; AID 704; Rev peptide-RRE RNA binding, FRET; 0.79% of 97,000 active;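 active means inhibition above the screen-wide mean plus 3 SD, cut at about 35% in these data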;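 further: 0% = median DMSO wells and 100% = median Neomycin B control wells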
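Test system – labelled RRE RNA duplex and labelled Rev peptide · Signal – fluorescein-to-Cy5 FRET, 480 nm excitation · Evaluation – % inhibition of FRET ratio versus controls · Benchmarks – DMSO low control, neomycin B high control · Incubation – 5 min RNA-compound premix plus 15 min binding step, 25 °C · Medium – HEPES pH 7.5 salt buffer with EDTA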
Cav3 T inh – blocks human Cav3.2 T-type calcium channel; AID 449739; Cav3.2-expressing cells, Fluo-4 calcium fluorescence FDSS; stronger effect = lower value; 4% of 100,000 active; O95180; B-score at 10 µM;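 active means single-dose well whose peak fluorescence ratio is a statistical outlier from its plate by either plate-standardised score or position-corrected B-score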
Numbers without * were called inactive; / = no result given; [ ] = dose if it differs, or a comment. Hits are enriched below; roughly 5.8% of the tested compounds scored in any of these assays.

SMILES	PLK1 PBD inh	PLK1 inh	PTK2B oligo ant	FAK inh	Rev-RRE block	Cav3 T inh
N#Cc1ccc(C(=O)Nc2ccc(N3CCN(C(=O)c4ccco4)CC3)cc2)c(F)c1	2	-11	0.52	4	-1	1.6
Cc1noc(C)c1CSc1cc(C)c2ccccc2n1	14	-2	-1.2	-2	10	-0.76
O=C(N/N=C/c1cccs1)/C(=C/c1ccccc1)NC(=O)c1ccccc1	/	/	-0.77	/	/	/
Cc1ccc2c(c1)N1C(=O)c3ccccc3C1C1=C(CC(C)(C)CC1=O)N2 (stereo unspecified)	-18	-14	-0.36	1	-4	-0.64
Cn1c(CSc2nnc(SCc3ccccc3)s2)nc2ccccc21	-49	4	-0.13	-2	5	-4.3*
CCC(=O)N1CN(S(=O)(=O)c2ccc(C)cc2)CC1C (stereo unspecified)	16	2	-0.41	-3	1	0.35
Cc1occc1-c1nnc(SCC(=O)NCCc2ccccc2)n1Cc1ccccc1	-6	-4	-0.11	0	1	-5*
COc1ccc(-c2oc(/N=C/N3CCOCC3)c(C#N)c2-c2ccc(OC)cc2)cc1	-8	-9	-3.6*	2	-1	-3.9
C=CCn1c(SCC(=O)N2CCOCC2)nc2sc3c(c2c1=O)CCCC3	-8	-3	-0.15	0	6	0.48
Cc1oc(-c2ccccc2Cl)nc1CS(=O)CC(=O)NCc1cccs1 (stereo unspecified)	-9	-2	/	-4	-3	-0.35
Cc1ccc(-n2ncc3c(=O)n(CC(=O)OCc4ccccc4)cnc32)cc1	7	-10	0.84	-6	4	0.56
COc1ccc(OC)c(NS(=O)(=O)c2ccc3c(c2)CCC(=O)N3)c1	6	-5	0.27	5	11	0.98
CCNc1ccc2noc3c2c1C(=O)c1ccccc1-3	7	14	-2.1	49*	138*[fluorescence artefact?]	-1.4
COC(=O)c1cc(NC(=O)CC2SC(=Nc3ccccc3)N(CCc3c[nH]c4ccccc34)C2=O)cc(C(=O)OC)c1 (stereo unspecified)	-6	-6	-1.9	0	-1	-0.11
CCC1CCCCN1C(=O)CSc1nnc(-c2c[nH]c3ccccc23)o1 (stereo unspecified)	-34	-11	-1.9	0	4	-0.11
Cc1cc(C)cc(NC2=NC3(CCCCC3)N=C(N)N2)c1	28	-9	1.3	-4	-18	-0.47
Cc1ccc(C)c(-n2nnnc2SCC(=O)NCCC2=CCCCC2)c1	-17	-2	-0.44	-1	4	-7*
CC1(C)Cc2c(sc3c2c(=N)n(Cc2ccco2)c(=O)n3CC(=O)Nc2ccccc2)CO1	16	3	0.22	-2	2	-1.2
Cc1cc(Nc2cnc3ccccc3n2)n(-c2ccccc2)n1	-24	-8	-0.54	3	2	-4.6*
O=C(COC(=O)c1cc(-c2ccco2)nc2ccccc12)NCc1ccc2c(c1)OCO2	/	/	0.85	/	/	/
COc1ccc(CNC(=O)C(C#N)c2nc3ccccc3nc2N2CCCC2)cc1 (stereo unspecified)	16	-5	0.93	0	36*	-7.3*
Cc1oc(-c2cccc(Cl)c2)nc1CN1CCCC(C(=O)NC(C)c2ccc3c(c2)OCCO3)C1 (stereo unspecified)	4	56*	/	1	4	/
C=CCN(CC=C)CC(O)Cn1c2ccccc2c2ccccc21 (stereo unspecified)	22	5	-0.22	2	17	-3.4*
CC1=C(C(=O)Nc2ccc([N+](=O)[O-])cc2)C(c2cccc(C(F)(F)F)c2)NC(=S)N1c1ccccc1 (stereo unspecified)	-20	-15	-0.06	0	-1	-6.7*
COc1ccc2nc(NC(=O)C(NS(=O)(=O)c3cccc4nsnc34)C(C)C)sc2c1 (stereo unspecified)	11	-16	/	6	10	/
SMILES	PLK1 PBD inh	PLK1 inh	PTK2B oligo ant	FAK inh	Rev-RRE block	Cav3 T inh
O=C(Cn1nnc(-c2cccs2)n1)N1c2ccccc2Sc2ccc(C(F)(F)F)cc21	-9	9	-0.31	0	15	-5.4*
CCOC(=O)c1oc2ccccc2c1CN1CCN(c2ccccc2)CC1	8	2	-0.56	1	2	-4.8*
Cc1ccc(-c2nc3ccc(C(=O)O)cc3nc2-c2ccc(C)cc2)cc1	10	-7	-3.3*	2	1	-1.7
Cn1cc(Cl)c(C(=O)OCC(=O)Nc2nc(-c3ccc(Br)cc3)cs2)n1	8	-9	-0.71	1	-5	-5.9*
CN1C2C=C3C(C#N)=C(N)C(C#N)(C#N)[C@@H](c4cccs4)C3C1CC2 (stereo partly specified)	-29	-3	0.56	-1	16	2.1
O=C(CSc1ncn[nH]1)Nc1ccccc1Sc1ccc(Cl)cc1	10	-9	-1.1	3	6	-3.9
O=C(NCc1ccccc1)c1ccc(Oc2ccc(C(=O)NCc3ccccc3)cc2)cc1	-10	0	2.3	2	0	-1.1
